NR2E3 ag-1: NR2E3 (human) agonism | AID 2300 | inhibition of corepressor binding, % at 4.78 µM | actives 0.12% (n = 320,000) | GST-NR2E3/biotin-RetCOR TR-FRET, 1536-well | Q9Y5X4;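 active means percent inhibition above the cutoff of mean plus 3 SD of all tested compounds, set per screening campaign, cut at about 20% in these data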;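 further: 0% = DMSO wells and 100% = biotin wells as full block of FRET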
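Material: NR2E3–RetCOR corepressor complex / Amount: 1.35 nM GST-NR2E3 / Medium: Tris pH 7.5 / Compound: single nominal compound dose of 4.8 µM / Incubation: 5 h at 4 °C / Technique: TR-FRET, Eu(K)-anti-GST donor, streptavidin-D2 acceptor, ex 340, em 617/671 nm / Read-out basis: percent loss of FRET ratio relative to control wells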
ADAM10 inh: inhibits human ADAM10; actives 0.62% (n = 370,000); inhibition, % at 7 µM; recombinant ADAM10, EDANS/DABCYL FRET peptide cleavage, 3 h;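 active means inhibition above a per-campaign cutoff equal to the mean of compounds falling between control-based bounds plus 3 SD, cut at about 20% in these data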;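 further: 0% = DMSO wells while the 100% control is not disclosed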
KLK7 zymogen act: activators of human kallikrein-7 zymogen | purified proKLK7, EDANS-DABCYL substrate fluorescence; 100% is mature enzyme control, 0% vehicle | activation, % at 7 µM | actives 0.9% (n = 370,000) | AID 652039;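 active means activation above the mean of all tested compounds plus 3 SD, computed per campaign excluding outliers beyond control limits, cut at about 13% in these data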
NR2E3 ag-2: human photoreceptor-specific nuclear receptor agonism. CHO-S Gal4-NCOR/VP16-NR2E3 two-hybrid, luciferase. AID 602229. Q9Y5X4. actives 0.35% (n = 360,000). inhibition of corepressor binding, % at 3.98 µM;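 active means inhibition above the mean of all tested compounds plus 3 SD, cut at about 70% in these data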;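 further: 0% = DMSO with NR2E3 transfected cells and 100% = cells lacking NR2E3 construct; higher means lower luciferase signal from less NR2E3 corepressor binding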
GASC-1 inh: blocks human GASC-1 demethylase activity; actives 0.069% (n = 330,000); AID 2099; Q9H3R0; GST-JMJD2C(1-420) H3K9me3 demethylation, DELFIA europium; inhibition, % at 2.35 µM;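 active means more than half of a compound's replicate wells show inhibition beyond 50%, single wells judged on their own value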;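 further: signal counts dimethyl H3K9 product captured on neutravidin plate; 0% = median of DMSO wells and 100% = 0.3 times that DMSO median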
Target sequence (Q9H3R0 1-420 limits assumed): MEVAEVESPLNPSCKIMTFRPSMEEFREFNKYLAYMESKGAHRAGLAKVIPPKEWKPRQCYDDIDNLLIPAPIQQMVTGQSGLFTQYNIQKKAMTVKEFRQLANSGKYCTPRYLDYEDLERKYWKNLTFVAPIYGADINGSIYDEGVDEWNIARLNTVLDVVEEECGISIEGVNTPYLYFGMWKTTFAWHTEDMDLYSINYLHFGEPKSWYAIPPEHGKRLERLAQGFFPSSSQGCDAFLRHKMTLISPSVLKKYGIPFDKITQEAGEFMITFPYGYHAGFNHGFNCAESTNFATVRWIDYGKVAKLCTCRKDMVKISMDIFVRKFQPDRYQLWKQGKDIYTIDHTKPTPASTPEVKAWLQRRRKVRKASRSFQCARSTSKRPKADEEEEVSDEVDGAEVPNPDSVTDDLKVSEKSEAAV
ADAM17 inh: ADAM17 inhibition, QFRET primary screen; P78536; recombinant ADAM17, EDANS/DABCYL FRET peptide cleavage; actives 0.83% (n = 370,000); inhibition, % at 6.95 µM;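 active means inhibition above the mean of compounds lying between control limits plus 3 SD, set per campaign, cut at about 8.5% in these data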;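 further: 0% = DMSO-only wells as the low control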
Starred values were filed as active, the others as inactive; i = inactive; x = no result given. An excerpt weighted towards active compounds, which were near 2.5% of everything screened.

SMILES	NR2E3 ag-1	ADAM10 inh	KLK7 zymogen act	NR2E3 ag-2	GASC-1 inh	ADAM17 inh
COc1ccc(Nc2ccc3c(c2)=NC2(CCCCC2)[N+]=3[O-])cc1	-19	6	0	15	13	9.7*
CN(Cc1ccccc1)C(=O)c1[nH]cnc1C(=O)NCCCCCNC(=O)OC(C)(C)C	1	10	0	-13	6	2
COc1cccc(-n2nnc3c(=O)n(Cc4ccccc4F)cnc32)c1	4	6	0	-54	92*	-2
COc1ccc(S[C@]2(C(=O)N3CCN(c4ncccn4)CC3)CC(=O)N(c3ccsc3)[C@@H]2c2ccc(OC)cc2)cc1	x	4	0	x	x	4
Cc1nc2ccccc2c2oc(C(=O)NCC3COc4ccccc4O3)cc12 (stereo unspecified)	1	-6	0	79*	5	-2
COC(=O)[C@H](C(C)C)N(Cc1cn(Cc2ccccc2)nn1)S(=O)(=O)c1ccccc1Br	x	5	1	x	x	1
CSc1ccc(C=NNc2ccc(S(=O)(=O)Nc3ccccc3C(=O)O)cc2[N+](=O)[O-])cc1	x	-13	0	-18	103*	0
CCN1C(=O)c2cccc3c(S(=O)(=O)Nc4ccccn4)ccc1c23	-3	-49	19*	-22	18	-11
CCOc1ccccc1Oc1coc2cc(OC)ccc2c1=O	-5	1	0	-28	-5	0
O=C(NC1CCc2ccccc21)c1cc(COc2cncc(Cl)c2)on1 (stereo unspecified)	-1	1	0	-44	60*	3
COc1ccccc1N(C)S(=O)(=O)c1ccc(C(=O)N2CCCC(C(F)(F)F)C2)cc1 (stereo unspecified)	1	x	x	0	3	x
Cc1cccc(C)c1NC(=O)C(C1CC1)n1c(=O)c(-c2cc3ccccc3[nH]2)nc2ccccc21 (stereo unspecified)	x	-366	-152	x	x	-110
Cc1ccc(-c2ccc3c(c2)O[C@H](CN(C)Cc2cncnc2)[C@@H](C)CN([C@H](C)CO)S3(=O)=O)cc1	x	-7	0	0	x	-3
COC(=O)Nc1nnc(-c2ccccc2OC)s1	1	-121	-13	-64	-6	-46
O=C(O)c1ccc2c(c1)C(=O)N(CCC1=CCCCC1)C2=O	2	9	0	3	101*	-4
CCCC(=O)N1CCC1(C)C(=O)NS(=O)(=O)c1ccccc1 (stereo unspecified)	x	-8	1	14	x	-5
COc1ccc(-n2c(C)cc(/C=N/Nc3nnc(C)n3N)c2C)cc1	0	-6	-1	-17	68*	-2
Cc1cc2ccccn2c1C(=O)c1ccncc1	4	1	-1	-1	69*	-4
Cc1nn(C)c(N)c1C(O)(c1nccn1C)C(F)(F)F (stereo unspecified)	3	3	1	-5	81*	-4
CCOC(=O)[C@]12CCC=C1N(Cc1ccco1)C(=O)[C@H](CC(=O)NCC1CCCCC1)C2	x	-6	1	-14	x	-2
CCc1cc(Cn2nc(-c3ccccc3)cc2C(=O)NCc2cccs2)on1	0	37*	1	-5	2	16*
O=C(CN1c2cccc3cccc(c23)S1(=O)=O)N1CCOCC1	-2	-264	12	15	-2	-80
Nc1ncnc2c1ncn2[C@@H]1O[C@H](CNCC#Cc2ccccc2)[C@@H](O)[C@H]1O	x	x	x	-5	54*	x
CCOC(=O)/C(=N\Nc1ncnc2ccccc12)c1ccc(OC)cc1	3	5	-4	-87	-12	-2
O=c1[nH]cnc2c1c(-c1ccccc1)cn2-c1ccccc1	6	-6	0	4	62*	-1
SMILES	NR2E3 ag-1	ADAM10 inh	KLK7 zymogen act	NR2E3 ag-2	GASC-1 inh	ADAM17 inh
CCOC(=O)[C@]12CCC=C1N(Cc1cccc3ccccc13)C(=O)[C@H](CC(=O)N1CCN(C(=O)c3ccco3)CC1)C2	x	2	1	10	x	4
CCCOc1ccc(F)cc1-c1cc(C(=O)NCc2cc(C(F)(F)F)cc(C(F)(F)F)c2)[nH]n1	x	x	x	2	x	x
Cc1ccc(Nc2cc(C)nn2-c2nc(C)cc(C)n2)cc1	0	10	0	94*	0	3
CCc1ccc(S(=O)(=O)/N=C2/C=C(Sc3ncn[nH]3)C(=O)c3ccccc32)cc1	6	x	x	100*	19	x
CCc1ccc(-n2cc(-c3ccc([N+](=O)[O-])cc3)[nH]c2=S)cc1	-2	6	0	-68	-13	-1
CN(C)c1ccc(NC(=O)CSc2nc3ccccc3c(=O)n2C2CCCCC2)cc1	1	12	0	6	10	12*
CCOC(=O)N1CCN(C(=O)c2ccc3c(c2)N(CC)CCS3)CC1	2	-206	14*	-9	-8	-54
CCN1/C(=C/c2ccc3cc(C)ccc3[n+]2C)Sc2ccc3sccc3c21	x	-28	0	66	x	-1
CC1(C)Cc2c(cnn2-c2ccc(F)cc2)C(NC(=O)CN2CCCCC2=O)C1 (stereo unspecified)	3	-14	0	6	4	-6
COc1ccc(CNC(=O)C[C@H]2C[C@H](C(=O)N3CCCCC3)[C@@]3(C)c4[nH]c5cc(-c6ccco6)ccc5c4CCN3C2=O)cc1OC	x	-244	68*	-23	x	-68
C=C1[C@@H](C)CN[C@@H]1CCO	x	-2	0	x	x	-2
NC(=O)c1c(C(F)(F)F)cc(-c2ccccc2)nc1NCCO	-1	-438	7	-9	38	-136
CCc1ccc(NC(=O)CSc2nc3n[nH]c(C)c3c(=N)n2-c2cccc(OC)c2)cc1	2	-30	1	-4	-5	-13
COc1ccc(-c2noc(CCC(=O)NCCc3ccccc3)n2)cc1OC	x	-2	0	-24	2	-1
COc1ccc(-n2c(SCC(=O)Nc3ccc4c(c3)OCO4)nc3sc4c(c3c2=O)CCCC4)cc1	x	-7	3	x	x	-1
CCCCNC(=O)CSc1nc2ccsc2c(=O)n1C1CCN(C(=O)OCC)CC1	-5	20*	-1	-41	-1	0
COc1ccc(CNC(=O)c2cc3c(C)nc4ccccc4c3o2)c(OC)c1	0	x	x	99*	-9	x
CCOc1ccc(N(CC(=O)N/N=C/c2cccnc2)S(C)(=O)=O)cc1	3	4	0	-13	3	4
COc1ccc2c(CN3CCCC3)cc(=O)oc2c1	x	i	3	-29	x	-142
